ChEMBL document CHEMBL3297732, “Aryl-substituted aminobenzimidazoles targeting the hepatitis C virus internal ribosome entry site” (Bioorg Med Chem Lett, 2014)
Activity calls are given as the source filed them. The rule behind the calls is not given here.

System: Internal ribosome entry site (IRES)
Assay: Non-specific binding affinity to cyanine dye-labeled HCV IRES subdomain 2a RNA assessed as precipitation of dye labeled RNA at 50 to 100 uM by FRET assay in presence of Mg2+
Settings: Hepacivirus hominis

Activity	SMILES
Active	CN(C)CCCOc1ccc2c(c1)nc(O)n2-c1ccccc1
Active	CN(C)CCCOc1ccc2nc(O)n(-c3ccc(N(C)C)cc3)c2c1
Active	CN(C)CCCOc1ccc2c(c1)nc(NC(=O)c1ccccc1)n2-c1ccc(N(C)C)cc1
Active	CN(C)CCOc1ccc2c(c1)nc(O)n2-c1ccccc1

Target: Internal ribosome entry site (IRES)
Assay: Binding affinity to cyanine dye-labeled HCV IRES subdomain 2a RNA by FRET assay in presence of Mg2+
Design: species or system Hepacivirus hominis
Settings: not given
Method in brief: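 Binding to IIa RNA measured by triplicate titration in a FRET assay that tracks ligand-induced conformational capture of the dye-labeled RNA. EC50 taken from a single-site dose-response fit to the titration data, with standard error from the triplicates.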

EC50 [µM]	SMILES
290	CN(C)CCCn1c(N)nc2cccc(-c3cccc(N(C)C)c3)c21
95	CN(C)CCCOc1ccc2c(c1)nc(N)n2-c1ccc(N(C)C)cc1
100	CN(C)c1cccc(-n2c(N)nc3ccc(Nc4ccncc4)cc32)c1
> 500	CN(C)CCCOc1ccc2c(c1)nc(NC(=O)c1ccccc1)n2-c1ccccc1
210	CC(=O)Nc1nc2cc(OCCCN(C)C)ccc2n1-c1ccccc1
74	CN(C)c1cccc(-n2c(N)nc3ccc(Nc4cccnc4)cc32)c1
100	CC(=O)Nc1nc2cc(OCCN(C)C)ccc2n1-c1ccccc1
120	CN(C)CCCOc1ccc2nc(N)n(-c3cccc(N(C)C)c3)c2c1
160	CN(C)CCCn1c(N)nc2ccc(Nc3ccncc3)cc21
> 500	CN(C)CCOc1ccc2c(c1)nc(NC(=O)c1ccccc1)n2-c1ccccc1
160	CN(C)CCCn1c(N)nc2ccc(Nc3cccnc3)cc21
